The values that follow come from ChEMBL document CHEMBL4431333, “Synthesis, Antibacterial, and Anticancer Evaluation of Novel Spiramycin-Like Conjugates Containing C(5) Triazole Arm” (J Med Chem, 2016).

Converted amounts (≈) assume the structure as drawn. The source made the active and inactive calls. The rule behind the calls is not given here.

Series [1] concerns Staphylococcus epidermidis. Kind of series: Antibacterial activity against Staphylococcus epidermidis ATCC 12228 after 18 hrs by serial microdilution method. The series is classed as functional. Background: Broth dilution looks for growth in wells or tubes with falling amounts of substance.
Series [2] has as its system Streptococcus pneumoniae. Kind of series: Antibacterial activity against Streptococcus pneumoniae ATCC 49619 after 18 hrs by serial microdilution method. The series is classed as functional.
Series [3] concerns Staphylococcus epidermidis. Kind of series: Antibacterial activity against Staphylococcus epidermidis ATCC 49134 after 18 hrs by serial microdilution method. The series is classed as functional.
Series [4] deals with Bacillus spizizenii. Kind of series: Antibacterial activity against Bacillus subtilis ATCC 6633 after 18 hrs by serial microdilution method. The series is classed as functional.
The subject of series [5] is Staphylococcus aureus. Kind of series: Antibacterial activity against methicillin-resistant Staphylococcus aureus isolate 1 after 18 hrs by serial microdilution method. It is filed as functional. The method, boiled down:
(§1)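 Clinical MRSA isolates, confirmed by cefoxitin 30 μg disc diffusion (EUCAST) and PCR for mecA. MIC by EUCAST broth microdilution in Mueller–Hinton II broth. Compounds dissolved in DMSO and diluted in broth, tested at 0.064–64 μg mL−1. Final inoculum approximately 5 × 10^5 CFU mL−1. Read after 18 h at 35 ± 2 °C.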

For series [6], the system named is Micrococcus luteus. Kind of series: Antibacterial activity against Micrococcus luteus ATCC 10240 after 18 hrs by serial microdilution method. The series is classed as functional.
The subject of series [7] is Staphylococcus aureus. Kind of series: Antibacterial activity against methicillin-resistant Staphylococcus aureus isolate 2 after 18 hrs by serial microdilution method. It is filed as functional. The method, boiled down:
as §1

Series [8] is described as follows: (§2) Selectivity index, ratio of IC50 for HDF to IC50 for human KB cells.
Series [9] can be described thus: (§3) Selectivity index, ratio of IC50 for HDF to IC50 for human MCF7 cells.
The nature of series [10]: (§4) Selectivity index, ratio of IC50 for HDF to IC50 for human HeLa cells.
For series [11], the system named is MCF7. Kind of series: Cytotoxicity against human MCF7 cells assessed as reduction in cell survival after 72 hrs by sulforhodamine B assay. The series is classed as functional, cell-based. On the technique in general: The SRB assay estimates cell density from bound dye.
The subject of series [12] is NHDF. Kind of series: Cytotoxicity against HDF assessed as reduction in cell survival after 72 hrs by sulforhodamine B assay. It is filed as cell-based, Homo sapiens.
Series [13] in a line: Solubility of compound in water. The series is classed as physicochemical.
The subject of series [14] is HeLa. Kind of series: Cytotoxicity against human HeLa cells assessed as reduction in cell survival after 72 hrs by sulforhodamine B assay. The series is classed as functional, cell-based.
Series [15] deals with HepG2. Kind of series: Cytotoxicity against human HepG2 cells assessed as reduction in cell survival after 72 hrs by sulforhodamine B assay. The series is classed as functional, cell-based.
Series [16] relates to KB. Kind of series: Cytotoxicity against human KB cells assessed as reduction in cell survival after 72 hrs by sulforhodamine B assay. The series is classed as functional, cell-based.
Series [17] in a line: Octanol-water partition coefficient, log P of compound after 1 hr by UV-visible spectrophotometric analysis. The series is classed as physicochemical.
A short description of series [18]: (§5) Selectivity index, ratio of IC50 for HDF to IC50 for human HepG2 cells.
Series [19] is filed under the species Homo sapiens. The series is described as §3.
The species entered for series [20] is Homo sapiens. The series is described as §4.
The species named for series [21] is Homo sapiens. The description is as §2.
For series [22], the species on record is Homo sapiens. The description is as §5.

What is called MIC is the lowest concentration that inhibits growth of the organism. Read a low MIC as inhibition by little substance. For `CO/C1=C\CC(=O)O[C@H](C)C/C=C/C=C/[C@H](O[C@H]2CC[C@H](N(C)C)[C@@H](C)O2)[C@H](C)C[C@@H]2C[C@H](OCc3cn([C@H]4O[C@@H](CO)[C@@H](O)[C@@H](O)[C@@H]4O)nn3)O[C@@H]12`, the MIC was > 85.2 µM in series [1] (ATCC 12228, 18 h); 10.7 µM (≈ 8 µg/mL) in series [2] (ATCC 49619, 18 h); > 85.2 µM in series [3] (ATCC 49134, 18 h); 85.2 µM (≈ 64 µg/mL) in series [4] (ATCC 6633, 18 h); > 85.2 µM in series [5] (isolate 1, 18 h); 85.2 µM (≈ 64 µg/mL) in [6] (ATCC 10240, 18 h). In series [7] (isolate 2, 18 h), the MIC is > 85.2 µM.

For the compound `Nc1ccn([C@@H]2O[C@H](CO)[C@@H](O)[C@@H]2O)c(=O)n1` [CYTARABINE], the “Ratio IC50” value in [8] is recorded as 1.23.

The IC50 is the point on the concentration scale where inhibition reaches its midpoint. Regarding `Cc1cn([C@H]2C[C@H](N=[N+]=[N-])[C@@H](CO)O2)c(=O)[nH]c1=O` [ZIDOVUDINE], the “Ratio IC50” value was determined as 1.88 in series [9], 1.34 in series [10] and 1.48 in series [8]. Further, the IC50 in series [11] (Homo sapiens, MCF7, 72 h) amounted to 7.67 µM.

For the compound `O=c1[nH]cc(F)c(=O)[nH]1` [FLUOROURACIL], the “Ratio IC50” value in series [8] is given as 1.45. The IC50 in [12] (Homo sapiens, NHDF, 72 h) worked out at 7.02 µM.

Turning to `CO/C1=C\CC(=O)O[C@H](C)C/C=C/C=C/[C@H](O[C@H]2CC[C@H](N(C)C)[C@@H](C)O2)[C@H](C)C[C@@H]2C[C@H](OCc3cn([C@H]4O[C@@H](CO)[C@H](O)[C@@H](O)[C@@H]4O)nn3)O[C@@H]12`, the MIC in [1] (ATCC 12228, 18 h) is 85.2 µM (≈ 64 µg/mL); in [2] (ATCC 49619, 18 h), 10.7 µM (≈ 8 µg/mL); in [3] (ATCC 49134, 18 h), 85.2 µM (≈ 64 µg/mL); in series [4] (ATCC 6633, 18 h), 85.2 µM (≈ 64 µg/mL); in series [5] (isolate 1, 18 h), > 85.2 µM; in series [6] (ATCC 10240, 18 h) it was 85.2 µM (≈ 64 µg/mL). Moreover, the MIC in series [7] (isolate 2, 18 h) is > 85.2 µM.

By solubility is commonly meant the dissolved amount per volume that the medium holds. For `C#CCO[C@H]1C[C@H]2C[C@@H](C)[C@@H](O[C@H]3CC[C@H](N(C)C)[C@@H](C)O3)/C=C/C=C/C[C@@H](C)OC(=O)C/C=C(\OC)[C@@H]2O1`, the outcome in [1], in series [2], in series [3], in [4], in series [5] and in series [6] was inactive. Also, the outcome in series [7] was inactive. Moreover, the solubility entry in [13] (buffer) is listed as “Insoluble”.

As for `C=CCO[C@H]1C[C@H]2C[C@@H](C)[C@@H](O[C@H]3CC[C@H](N(C)C)[C@@H](C)O3)/C=C/C=C/C[C@@H](C)OC(=O)C/C=C(\OC)[C@@H]2O1`, the result in [1], in series [2], in series [4], in series [5] and in series [6] was inactive. In series [13] (buffer), the solubility result was “Insoluble”.

As for `CO/C1=C\CC(=O)O[C@H](C)C/C=C/C=C/[C@H](O[C@H]2CC[C@H](N(C)C)[C@@H](C)O2)[C@H](C)C[C@@H]2C[C@H](OCc3cn(C4CCCCCC4)nn3)O[C@@H]12`, the solubility entry in [13] (buffer) is given as “Insoluble”.

In the case of `CO/C1=C\CC(=O)O[C@H](C)C/C=C/C=C/[C@H](O[C@H]2CC[C@H](N(C)C)[C@@H](C)O2)[C@H](C)C[C@@H]2C[C@H](OCc3cn([C@H]4C[C@H](n5cc(C)c(=O)[nH]c5=O)O[C@@H]4CO)nn3)O[C@@H]12`, the solubility entry in series [13] (buffer) is “Insoluble”.

Consider `CO/C1=C\CC(=O)O[C@H](C)C/C=C/C=C/[C@H](O[C@H]2CC[C@H](N(C)C)[C@@H](C)O2)[C@H](C)C[C@@H]2C[C@H](OCc3ccc(F)cc3)O[C@@H]12`, for which the result in [1], in [2], in series [4], in series [5] and in [6] was inactive. Besides, in series [13] (buffer), the solubility entry is “Insoluble”.

As for `CO/C1=C\CC(=O)O[C@H](C)C/C=C/C=C/[C@H](O[C@H]2CC[C@H](N(C)C)[C@@H](C)O2)[C@H](C)C[C@@H]2C[C@H](OCc3cn(Cc4ccccc4)nn3)O[C@@H]12`, the solubility result in series [13] (buffer) is listed as “Insoluble”.

In the case of `CO/C1=C\CC(=O)O[C@H](C)C/C=C/C=C/[C@H](O[C@H]2CC[C@H](N(C)C)[C@@H](C)O2)[C@H](C)C[C@@H]2C[C@H](OCc3cn(CC4CCCCC4)nn3)O[C@@H]12`, in [13] (buffer), the solubility result is “Insoluble”.

One may read the logP as the decadic logarithm of the partition coefficient of the neutral form, usually between octanol and water. A lower logP goes with a more hydrophilic compound. On to `COC1=C\[C@@H](CC=O)C[C@@H](C)[C@@H](O[C@H]2CC[C@H](N(C)C)[C@@H](C)O2)/C=C/C=C/C[C@@H](C)OC(=O)\C=C\1`, for which the IC50 in series [14] (Homo sapiens, HeLa, 72 h) was 127 µM; in series [15] (Homo sapiens, HepG2, 72 h) it was 135 µM; in series [16] (Homo sapiens, KB, 72 h) it was 133 µM; in [11] (Homo sapiens, MCF7, 72 h), 131 µM; in [12] (Homo sapiens, NHDF, 72 h), 139 µM. In addition, the MIC turned out to be 16.3 µM (≈ 8 µg/mL) in [1] (ATCC 12228, 18 h); 4.08 µM (≈ 2 µg/mL) in series [2] (ATCC 49619, 18 h); 16.3 µM (≈ 8 µg/mL) in series [3] (ATCC 49134, 18 h); 16.3 µM (≈ 8 µg/mL) in series [4] (ATCC 6633, 18 h); 32.7 µM (≈ 16 µg/mL) in [5] (isolate 1, 18 h); 8.17 µM (≈ 4 µg/mL) in series [6] (ATCC 10240, 18 h). Besides, inhibition of growth in series [7] (isolate 2, 18 h) (MIC) required 32.7 µM (≈ 16 µg/mL). Further, the “Ratio IC50” value in series [9] is reported as 1.07; in series [10], 1.1; in series [8], 1.05; in series [18], 1.03. In addition, the solubility in series [13] (water, read-out: solubility) worked out at 0.7 mg/mL (≈ 1430 µM). This compound came in with a logP at 1 h in [17] of 0.74.

As to `CO/C1=C\CC(=O)O[C@H](C)C/C=C/C=C/[C@H](O[C@H]2CC[C@H](N(C)C)[C@@H](C)O2)[C@H](C)C[C@@H]2C[C@H](OCc3cn(C4CCCCC4)nn3)O[C@@H]12`, in [13] (buffer), the solubility result is listed as “Insoluble”.

Consider SPIRAMYCIN [listing 1 of 2 here], for which the MIC is 2.37 µM in series [1]; 0.3 µM in series [2]; 2.37 µM in series [3]; 0.59 µM in series [4]; 9.49 µM in series [5]; 0.3 µM in series [6]. For the same compound, 4.74 µM was the least that counted as inhibitory in series [7] (MIC). For the same compound, the Ratio IC50 worked out at 0.94 in [19], 0.9 in series [20], 0.9 in series [21] and 1.02 in series [22].

With SPIRAMYCIN [listing 2 of 2 here], the IC50 turned out to be 34.4 µM in [14] (hela); 30.5 µM in series [15] (hepg2); 31.3 µM in [16] (kb); 33.1 µM in series [11] (mcf7); 31.1 µM in series [12] (nhdf). Moreover, in series [13] (buffer), the solubility was 4.5 mg/mL. Moreover, the logP in series [17] (1 h) is recorded as 0.58.

In the case of `CO/C1=C\CC(=O)O[C@H](C)C/C=C/C=C/[C@H](O[C@H]2CC[C@H](N(C)C)[C@@H](C)O2)[C@H](C)C[C@@H]2C[C@H](OCc3cn(CC4CCOCC4)nn3)O[C@@H]12`, the result in [1], in series [2], in series [3], in series [4], in [5] and in series [6] was inactive. Also, the result in series [7] was inactive. In [13] (buffer), the solubility entry was “Insoluble”.

`O=c1[nH]c(=O)n([C@H]2C[C@H](O)[C@@H](CO)O2)cc1F` [FLOXURIDINE]: the “Ratio IC50” value in series [8] is listed as 1.5.
